We go through 19 compounds from ChEMBL document CHEMBL1122360, “Inhibitors of gastric acid secretion: antisecretory 2-pyridylurea derivatives” (1983).

In assay [1] the test system is Canis familiaris. The assay is described as follows: Inhibition of gastric acid secretion at 40 mg/kg oral administration to dogs. The format is functional. The note with it: Canis lupus familiaris, Stomach. In short, it runs like this:
(§1)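 Unanesthetized female beagle dogs with chronic gastric fistula; compound in 50 mL aqueous 1% methylcellulose delivered into stomach via fistula cannula 60 min before gastrin tetrapeptide (64 μg/kg sc, maximal secretory dose). Gastric output drained by gravity over three 30-min periods; acid concentration by titration to pH 7 with 0.01 N NaOH; percent decrease in acid concentration versus placebo trial in same animal; dose as base weight.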

Assay [2] has as its system Canis familiaris. The experiment in a line: Inhibition of gastric acid secretion at 20 mg/kg oral administration to dogs. It is filed as functional. The note with it: Canis lupus familiaris, Stomach. Put shortly:
as §1

Assay [3] has as its system Canis familiaris. The assay is described as follows: Inhibition of gastric acid secretion at 40 mg/kg oral administration to dogs; Compound is CNS (central nervous system) effective. The note with it: Canis lupus familiaris, Stomach. The arrangement: dose 40 mg/kg. The format is functional, organism-based. In short, it runs like this:
as §1

Assay [4] concerns Canis familiaris. The assay is described as follows: Inhibition of gastric acid secretion at 10 mg/kg oral administration to dogs. The format is functional. The following applies: Canis lupus familiaris, Stomach. Put shortly: as §1
Assay [5] concerns Canis familiaris. The assay is described as follows: Acid output of histamine stimulated inhibition of gastric secretion when administered perorally in dogs. The format is functional. The following applies: Canis lupus familiaris, Stomach, po. In short, it runs like this: (§2)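 Unanesthetized female beagle dogs with chronic gastric fistula; compound in 50 mL 1% aqueous methylcellulose given into stomach via fistula cannula 60 min before stimulant (gastrin tetrapeptide 64 μg/kg sc, or histamine dihydrochloride 64 μg base/kg sc). Output drained by gravity, three 30-min periods; volume measured, acid concentration titrated to pH 7 with 0.01 N NaOH, output = volume × concentration. Percent change vs placebo trial in same dog.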

The subject of assay [6] is Canis familiaris. The assay is described as follows: Volume of gastrin tetrapeptide stimulated inhibition of gastric secretion when administered perorally in dogs. The format is functional. The note with it: Canis lupus familiaris, Stomach, po. In short, it runs like this: as §2
In assay [7] the test system is Canis familiaris. The assay is described as follows: Acid concentration of gastrin tetrapeptide stimulated inhibition of gastric secretion when administered perorally in dogs. The note with it: Canis lupus familiaris, Stomach, po. It is filed as functional. In short, it runs like this:
as §2

Assay [8] has as its system Canis familiaris. The assay is described as follows: Volume of histamine stimulated inhibition of gastric secretion when administered perorally in dogs. The following applies: Canis lupus familiaris, Stomach, po. The format is functional. In short, it runs like this:
as §2

Assay [9] deals with Canis familiaris. The experiment in a line: Acid output of gastrin tetrapeptide stimulated inhibition of gastric secretion when administered perorally in dogs. The following applies: Canis lupus familiaris, Stomach, po. It is filed as functional. Put shortly:
as §2

Assay [10] concerns Canis familiaris. The assay is described as follows: Acid concentration of histamine stimulated inhibition of gastric secretion when administered perorally in dogs. The note with it: Canis lupus familiaris, Stomach, po. It is filed as functional. Put shortly: as §2

In general, inhibition in vivo refers to the change of the read-out against control, counted positive when it falls. In the assay on Canis familiaris [1], `Cc1ccc(N(CCN(C(C)C)C(C)C)C(=O)N(C)C)nc1` showed an inhibition in vivo at 40 mg/kg of 33%. This compound also yielded an inhibition in vivo at 20 mg/kg in the assay with Canis familiaris [2] of 19%.

Take `Cc1cc(C)nc(N(CCN(C(C)C)C(C)C)C(N)=O)c1`: in the assay on Canis familiaris [3], the inhibition entry is “CNS effect”. Also, the inhibition in vivo at 20 mg/kg in the assay with Canis familiaris [2] worked out at 18%.

`Cc1cc(C)nc(N(CCNC(C)C)C(=O)N(C)C)c1` registered an inhibition in vivo at 40 mg/kg in the assay on Canis familiaris [1] of 42%. The inhibition in vivo at 20 mg/kg in the assay with Canis familiaris [2] is 33%.

With `CNCCN(C(=O)N(C)C)c1cc(C)cc(C)n1`, the inhibition in vivo at 40 mg/kg with Canis familiaris [1] was 20%.

`Cc1cc(Cl)nc(N(CCN(C(C)C)C(C)C)C(=O)N(C)C)c1` gave an inhibition in vivo at 10 mg/kg in the assay on Canis familiaris [4] of 52%. This compound also yielded an inhibition in vivo at 20 mg/kg in the assay with Canis familiaris [2] of 71%.

In general, ED50 refers to the dose at which the effect has come halfway, by size or by number of responders. The low end stands for an effect at a small dose, the high end for a need for a large dose. As to `Cc1cc(C)nc(N(CCN(C(C)C)C(C)C)C(=O)N(C)C)c1.Cl`, the median effective dose (ED50) in the assay on Canis familiaris [5] stood at 5.1 mg/kg; with Canis familiaris [6], 3.8 mg/kg; in the assay on Canis familiaris [7] it was 6.8 mg/kg; with Canis familiaris [8], 12.6 mg/kg; in the assay on Canis familiaris [9], 3.3 mg/kg; in the assay on Canis familiaris [10] it was 9.6 mg/kg. This compound returned an inhibition in vivo at 10 mg/kg in the assay with Canis familiaris [4] of 70%. Besides, the inhibition in vivo at 20 mg/kg in the assay on Canis familiaris [2] amounted to 100%.

As to `Cc1cc(C)nc(N(CCCN(C(C)C)C(C)C)C(=O)N(C)C)c1`, testing at 40 mg/kg in the assay on Canis familiaris [1] gave an inhibition in vivo of 35%. This compound had an inhibition in vivo at 20 mg/kg in the assay with Canis familiaris [2] of 0%.

As for `Cc1cc(N(CCN(C(C)C)C(C)C)C(=O)N(C)C)nc(C)c1Cl`, in the assay on Canis familiaris [4], the inhibition in vivo at 10 mg/kg amounted to 62%. Moreover, the inhibition in vivo at 20 mg/kg in the assay with Canis familiaris [2] was 95%.

With `CNC(=O)N(CCN(C(C)C)C(C)C)c1cc(C)cc(C)n1`, the inhibition result with Canis familiaris [3] was “CNS effect”. In the assay with Canis familiaris [2], this compound displayed an inhibition in vivo at 20 mg/kg of 44%.

`CC(C)N(CCN(C(=O)N(C)C)c1ccc(Cl)cn1)C(C)C` displayed an inhibition in vivo at 10 mg/kg with Canis familiaris [4] of 44%. The inhibition in vivo at 20 mg/kg in the assay on Canis familiaris [2] turned out to be 63%.

In the case of `CC(C)N(CCN(C(=O)N(C)C)c1cccc(Cl)n1)C(C)C`, at 20 mg/kg the inhibition in vivo in the assay with Canis familiaris [2] was 78%.

Consider `CCCN(CCC)CCN(C(=O)N(C)C)c1cc(C)cc(C)n1`, for which, in the assay on Canis familiaris [1], 40 mg/kg produced 93% inhibition in vivo. Further, at 20 mg/kg the inhibition in vivo in the assay on Canis familiaris [2] was 22%.

On to `Cc1cccc(N(CCN(C(C)C)C(C)C)C(=O)N(C)C)n1`, for which, in the assay on Canis familiaris [4], the inhibition in vivo at 10 mg/kg stood at 54%. The inhibition in vivo at 20 mg/kg with Canis familiaris [2] amounted to 87%.

For `CC(C)N(CCN(C(=O)N(C)C)c1ccccn1)C(C)C`, at 40 mg/kg the inhibition in vivo with Canis familiaris [1] was 82%. In the assay with Canis familiaris [2], this compound came in with an inhibition in vivo at 20 mg/kg of 17%.

`Cc1cc(C)nc(N(CCN(C)C)C(=O)N(C)C)c1` yielded an inhibition in vivo at 40 mg/kg with Canis familiaris [1] of 58%. In the assay on Canis familiaris [4], this compound showed an inhibition in vivo at 10 mg/kg of 14%. The same compound showed an inhibition in vivo at 20 mg/kg in the assay with Canis familiaris [2] of 58%.

Consider `Cc1ccnc(N(CCN(C(C)C)C(C)C)C(=O)N(C)C)c1`, for which the inhibition in vivo at 10 mg/kg in the assay on Canis familiaris [4] came to 79%. In addition, in the assay on Canis familiaris [2], 20 mg/kg produced 95% inhibition in vivo.

Take `CN/C(=N\CCSCc1nc[nH]c1C)NC#N` [CIMETIDINE]: the ED50 in the assay on Canis familiaris [5] was 2.6 mg/kg; in the assay on Canis familiaris [6], 3.9 mg/kg; in the assay with Canis familiaris [7], 6.4 mg/kg; in the assay on Canis familiaris [8], 3.5 mg/kg; in the assay with Canis familiaris [9], 3.6 mg/kg; in the assay with Canis familiaris [10] it was 5 mg/kg.

`Cc1cc(C)nc(N(CCCCN(C(C)C)C(C)C)C(=O)N(C)C)c1`: in the assay with Canis familiaris [1], testing at 40 mg/kg gave an inhibition in vivo of 3%. In the assay with Canis familiaris [2], this compound gave an inhibition in vivo at 20 mg/kg of 5%.

`COc1ccnc(N(CCN(C(C)C)C(C)C)C(=O)N(C)C)c1` yielded an inhibition in vivo at 10 mg/kg with Canis familiaris [4] of 64%. The compound also registered an inhibition in vivo at 20 mg/kg with Canis familiaris [2] of 84%.
